# “Also recorded” adds a separate entry of the source.
# Tests used:
# [1] = cited from earlier work
# [2] = target: T1, trastuzumab (Homo sapiens, UniProt P01857); assay: Template-directed conjugation to trastuzumab, LC-FTMS analysis; type: biochemical; settings: payload transferred with Fc-III-L6Orn carbonate reactive conjugate
# [3] = target: T1, trastuzumab; assay: Random conjugation experiments with trastuzumab, LC-FTMS; type: biochemical; settings: 10 eq., 16h, RT, pH 9.5
# [4] = test system: mice bearing MDA-MB-231 (PD-L1hi) tumor xenograft; assay: [64Cu]Cu-atezolizumab biodistribution study; type: in vivo, mouse; settings: n = 4, ± SD
# In short: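 Each received an i.v. dose of 0.25 MBq labelled conjugate (0.05 μg), given with 49.95 μg unlabelled parent antibody to saturate nonspecific Fc receptors. Animals were killed at 2, 24 and 48 h; organs collected, weighed and counted, and results given as %ID g−1. Blocking group at 24 h: co-injected 2 mg unlabelled antibody per mouse. n = 4 per group.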
# [5] = test system: mice bearing MDA-MB-231 xenograft; assay: [64Cu]Cu-atezolizumab PET/CT imaging study; type: in vivo, mouse; settings: 9 MBq i.v.; 2, 24, 48 h
# [6] = 24 h p.i. + blocking (2 mg cold atezolizumab)
# T1 sequence (P01857 1-330 isoform P01857-1): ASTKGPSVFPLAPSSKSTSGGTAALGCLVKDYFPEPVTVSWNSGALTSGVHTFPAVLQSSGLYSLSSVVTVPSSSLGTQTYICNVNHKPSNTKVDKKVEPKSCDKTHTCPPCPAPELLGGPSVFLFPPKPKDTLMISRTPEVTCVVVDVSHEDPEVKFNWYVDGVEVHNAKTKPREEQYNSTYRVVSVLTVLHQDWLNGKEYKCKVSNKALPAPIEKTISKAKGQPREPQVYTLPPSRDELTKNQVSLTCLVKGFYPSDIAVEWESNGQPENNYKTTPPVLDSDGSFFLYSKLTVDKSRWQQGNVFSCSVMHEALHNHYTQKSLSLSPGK
compound,measurement,setting,value
PNU-159682,Cytotoxicity relative to doxorubicin,[1],more than thousandfold increased cytotoxicity compared to doxorubicin
same,Labeled mAb,[2],46%
same,Selectivity Fc/Fab,[2],5.40
O=C(O)CN1CCN(CC(=O)O)CCN(CC(=O)ON2C(=O)CCC2=O)CCN(CC(=O)O)CC1 [DOTA-NHS],Labeled mAb,[3],73%
same,Selectivity Fc/Fab,[3],1.46
"[^64Cu]Cu-atezolizumab: atezolizumab-NODAGA prepared with Fc-III-L6Orn-carbonate-NODAGA, radiolabeled with copper-64","Biodistribution, Blood","[4]; 2 h p.i., i.v. 0.25 MBq",6.3 ± 3.8 % ID g^−1
same,"Biodistribution, Bone","[4]; 2 h p.i., i.v. 0.25 MBq",2.5 ± 0.4 % ID g^−1
same,"Biodistribution, Heart","[4]; 2 h p.i., i.v. 0.25 MBq",7.8 ± 0.6 % ID g^−1
same,"Biodistribution, Kidney","[4]; 2 h p.i., i.v. 0.25 MBq",11.8 ± 1.3 % ID g^−1
same,"Biodistribution, Large intestine","[4]; 2 h p.i., i.v. 0.25 MBq",1.2 ± 0.5 % ID g^−1
same,"Biodistribution, Liver","[4]; 2 h p.i., i.v. 0.25 MBq",8.2 ± 0.1 % ID g^−1
same,"Biodistribution, Lung","[4]; 2 h p.i., i.v. 0.25 MBq",14.3 ± 1 % ID g^−1
same,"Biodistribution, Muscle","[4]; 2 h p.i., i.v. 0.25 MBq",1.3 ± 0.1 % ID g^−1
same,"Biodistribution, Pancreas","[4]; 2 h p.i., i.v. 0.25 MBq",1.8 ± 1.6 % ID g^−1
same,"Biodistribution, Skin","[4]; 2 h p.i., i.v. 0.25 MBq",1.1 ± 0.3 % ID g^−1
same,"Biodistribution, Small intestine","[4]; 2 h p.i., i.v. 0.25 MBq",3.8 ± 0.9 % ID g^−1
same,"Biodistribution, Spleen","[4]; 2 h p.i., i.v. 0.25 MBq",28.1 ± 4 % ID g^−1
same,"Biodistribution, Stomach","[4]; 2 h p.i., i.v. 0.25 MBq",1.6 ± 0.6 % ID g^−1
same,"Biodistribution, Tumor (MDA-MB-231)","[4]; 2 h p.i., i.v. 0.25 MBq",5 ± 1.2 % ID g^−1
same,"Biodistribution, Blood",[4]; [6],10.9 ± 0.9 % ID g^−1
same,"Biodistribution, Bone",[4]; [6],1.7 ± 0.1 % ID g^−1
same,"Biodistribution, Heart",[4]; [6],4 ± 0.3 % ID g^−1
same,"Biodistribution, Kidney",[4]; [6],4.2 ± 0.1 % ID g^−1
same,"Biodistribution, Large intestine",[4]; [6],2.7 ± 0.2 % ID g^−1
same,"Biodistribution, Liver",[4]; [6],5.3 ± 0.6 % ID g^−1
same,"Biodistribution, Lung",[4]; [6],6.4 ± 0.7 % ID g^−1
same,"Biodistribution, Muscle",[4]; [6],1 ± 0.2 % ID g^−1
same,"Biodistribution, Pancreas",[4]; [6],3.6 ± 0.2 % ID g^−1
same,"Biodistribution, Skin",[4]; [6],2.5 ± 0.4 % ID g^−1
same,"Biodistribution, Small intestine",[4]; [6],2.6 ± 0.1 % ID g^−1
same,"Biodistribution, Spleen",[4]; [6],17.9 ± 0.1 % ID g^−1
same,"Biodistribution, Stomach",[4]; [6],1.5 ± 0.3 % ID g^−1
same,"Biodistribution, Tumor (MDA-MB-231)",[4]; [6],4.3 ± 1 % ID g^−1
same,"Biodistribution, Blood","[4]; 24 h p.i., i.v. 0.25 MBq",3.1 ± 1.7 % ID g^−1
same,"Biodistribution, Bone","[4]; 24 h p.i., i.v. 0.25 MBq",4.2 ± 1.7 % ID g^−1
same,"Biodistribution, Heart","[4]; 24 h p.i., i.v. 0.25 MBq",6.8 ± 0.5 % ID g^−1
same,"Biodistribution, Kidney","[4]; 24 h p.i., i.v. 0.25 MBq",11.9 ± 1.3 % ID g^−1
same,"Biodistribution, Large intestine","[4]; 24 h p.i., i.v. 0.25 MBq",6.1 ± 0.9 % ID g^−1
same,"Biodistribution, Liver","[4]; 24 h p.i., i.v. 0.25 MBq",11.8 ± 1.9 % ID g^−1
same,"Biodistribution, Lung","[4]; 24 h p.i., i.v. 0.25 MBq",14.2 ± 1.9 % ID g^−1
same,"Biodistribution, Muscle","[4]; 24 h p.i., i.v. 0.25 MBq",2.8 ± 0.6 % ID g^−1
same,"Biodistribution, Pancreas","[4]; 24 h p.i., i.v. 0.25 MBq",9.6 ± 3.6 % ID g^−1
same,"Biodistribution, Skin","[4]; 24 h p.i., i.v. 0.25 MBq",2.7 ± 0.7 % ID g^−1
same,"Biodistribution, Small intestine","[4]; 24 h p.i., i.v. 0.25 MBq",8.7 ± 0.9 % ID g^−1
same,"Biodistribution, Spleen","[4]; 24 h p.i., i.v. 0.25 MBq",42.8 ± 10.7 % ID g^−1
same,"Biodistribution, Stomach","[4]; 24 h p.i., i.v. 0.25 MBq",4.5 ± 2.3 % ID g^−1
same,"Biodistribution, Tumor (MDA-MB-231)","[4]; 24 h p.i., i.v. 0.25 MBq",11.4 ± 1.8 % ID g^−1
same,"Biodistribution, Blood","[4]; 48 h p.i., i.v. 0.25 MBq",2 ± 1.2 % ID g^−1
same,"Biodistribution, Bone","[4]; 48 h p.i., i.v. 0.25 MBq",2.2 ± 0.4 % ID g^−1
same,"Biodistribution, Heart","[4]; 48 h p.i., i.v. 0.25 MBq",3.8 ± 0.6 % ID g^−1
same,"Biodistribution, Kidney","[4]; 48 h p.i., i.v. 0.25 MBq",8 ± 1.8 % ID g^−1
same,"Biodistribution, Large intestine","[4]; 48 h p.i., i.v. 0.25 MBq",3.7 ± 1 % ID g^−1
same,"Biodistribution, Liver","[4]; 48 h p.i., i.v. 0.25 MBq",8.5 ± 1.6 % ID g^−1
same,"Biodistribution, Lung","[4]; 48 h p.i., i.v. 0.25 MBq",6.6 ± 0.7 % ID g^−1
same,"Biodistribution, Muscle","[4]; 48 h p.i., i.v. 0.25 MBq",1.1 ± 0.1 % ID g^−1
same,"Biodistribution, Pancreas","[4]; 48 h p.i., i.v. 0.25 MBq",3.1 ± 0.2 % ID g^−1
same,"Biodistribution, Skin","[4]; 48 h p.i., i.v. 0.25 MBq",2 ± 0.8 % ID g^−1
same,"Biodistribution, Small intestine","[4]; 48 h p.i., i.v. 0.25 MBq",4.8 ± 1.3 % ID g^−1
same,"Biodistribution, Spleen","[4]; 48 h p.i., i.v. 0.25 MBq",21.3 ± 6.5 % ID g^−1
same,"Biodistribution, Stomach","[4]; 48 h p.i., i.v. 0.25 MBq",2.1 ± 0.5 % ID g^−1
same,"Biodistribution, Tumor (MDA-MB-231)","[4]; 48 h p.i., i.v. 0.25 MBq",5.5 ± 2.1 % ID g^−1
same,PET observations,[5],an important uptake of the radiotracer was observed in liver and in spleen; also recorded: increased contrast of the tumor over time with an optimum at 24 h
DCAWH N GELVWCT NH2 (disulfide) [DM4],Labeled mAb,[2],68%
same,Selectivity Fc/Fab,[2],6.80
DCAWH N GELVWCT NH2 (disulfide) [FITC],Labeled mAb,[2],95%
same,Selectivity Fc/Fab,[2],Fc selective
DCAWH N GELVWCT NH2 (disulfide) [NODAGA],Labeled mAb,[2],97%
same,Selectivity Fc/Fab,[2],Fc selective
DCAWH N GELVWCT NH2 (disulfide) [DM1],Labeled mAb,[2],73%
same,Selectivity Fc/Fab,[2],5.70
